# Legend:
# Huh-7 [1] = assay: Effective concentration required to inhibit replication of subgenomic HCV RNA in HUH-7 cells; format: functional, cell-based; conditions: Homo sapiens
# How it was run: (§1)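 Subgenomic HCV replicon in HUH-7 cells, run in medium with 10% fetal calf serum (a modification of Bartenschlager's method). EC50 was determined only for compounds giving >50% inhibition in an initial screen at a fixed 5 μM. Values are the arithmetic mean ± half-range or standard error of at least two independent determinations, or from a single experiment where noted.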
# [2] = molecular target: T1, RNA-directed RNA polymerase (Hepacivirus hominis, UniProt O39930); assay: Inhibitory activity against by hepatitis C virus NS5B polymerase
# T1 sequence (O39930 whole entry): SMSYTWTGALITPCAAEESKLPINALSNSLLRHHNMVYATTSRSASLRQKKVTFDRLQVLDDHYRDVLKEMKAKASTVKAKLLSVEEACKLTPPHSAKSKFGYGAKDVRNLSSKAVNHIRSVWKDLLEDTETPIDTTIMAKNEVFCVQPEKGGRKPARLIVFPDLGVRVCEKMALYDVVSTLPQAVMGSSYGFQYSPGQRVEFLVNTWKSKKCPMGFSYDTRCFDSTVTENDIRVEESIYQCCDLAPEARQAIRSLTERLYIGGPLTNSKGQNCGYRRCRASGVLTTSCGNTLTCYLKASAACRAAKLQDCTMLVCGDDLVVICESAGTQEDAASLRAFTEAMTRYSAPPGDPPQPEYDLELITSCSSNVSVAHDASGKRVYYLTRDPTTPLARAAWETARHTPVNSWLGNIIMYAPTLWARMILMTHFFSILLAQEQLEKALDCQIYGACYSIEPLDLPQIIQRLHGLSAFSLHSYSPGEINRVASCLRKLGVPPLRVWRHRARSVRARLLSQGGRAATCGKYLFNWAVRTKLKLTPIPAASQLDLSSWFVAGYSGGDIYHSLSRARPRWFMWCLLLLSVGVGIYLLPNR
# How it was run: (§2)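 Purified ΔC55 NS5B polymerase assayed with heterogenic template RNA. IC50 values come from a single experiment or are arithmetic means of multiple experiments, as footnoted; some were measured in duplicate.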
# Huh-7 [3] = assay: Effective concentration required to inhibit replication of subgenomic HCV RNA in HUH-7 cells in the presence of 10% fetal calf serum; format: functional, cell-based; conditions: Homo sapiens; how it was run: as §1
# Huh-7 [4] = assay: Effective concentration required to inhibit replication of subgenomic HCV RNA in HUH-7 cells in the presence of 50% normal human serum; format: functional, cell-based
# How it was run: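 Subgenomic HCV replicon in HUH-7 cells run under high-serum conditions with 50% normal human serum in place of 10% fetal calf serum. EC50 values are the arithmetic mean ± half-range or standard error of at least two independent determinations.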
# [5] = molecular target: T1, RNA-directed RNA polymerase; assay: Inhibitory activity against hepatitis C virus NS5B polymerase enzyme; Range=6-9 nM; how it was run: as §2
# [6] = molecular target: T2, pregnane X receptor (PXR, NR1I2) (Homo sapiens, UniProt O75469); assay: Inhibition of pregnane X receptor mediated activation of alkaline phosphatase reporter gene at 10 uM; format: functional
# T2 sequence (O75469 whole entry): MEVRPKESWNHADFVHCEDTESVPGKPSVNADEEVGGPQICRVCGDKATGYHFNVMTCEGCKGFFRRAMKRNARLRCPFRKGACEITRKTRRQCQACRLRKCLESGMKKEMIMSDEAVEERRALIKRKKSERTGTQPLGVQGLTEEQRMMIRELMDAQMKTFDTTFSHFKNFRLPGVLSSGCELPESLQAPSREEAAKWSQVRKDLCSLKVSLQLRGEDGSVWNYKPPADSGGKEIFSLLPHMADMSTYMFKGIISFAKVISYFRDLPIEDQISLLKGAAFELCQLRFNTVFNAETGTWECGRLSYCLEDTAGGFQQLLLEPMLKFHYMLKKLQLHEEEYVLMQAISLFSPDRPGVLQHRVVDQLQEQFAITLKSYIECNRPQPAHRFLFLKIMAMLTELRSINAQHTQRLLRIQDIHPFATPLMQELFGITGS
# How it was run: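 HepG2 cells were cotransfected with a human PXR expression vector and a secreted alkaline phosphatase (SEAP) reporter driven by a synthetic PXR-responsive element. Cells were incubated 48 h with or without test compound, and SEAP activity was read with a commercial detection kit.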
Structure (SMILES),EC50 (Huh-7 [1]) [µM],IC50 [2] [µM],EC50 (Huh-7 [3]) [µM],other results
O=C(O)c1ccc2c(C3CCCC3)c(-c3ccccc3)n(CC(=O)N3CCS(=O)(=O)CC3)c2c1,> 5,,,
CS(=O)(=O)N1CCN(C(=O)Cn2c(-c3ccccc3)c(C3CCCC3)c3ccc(C(=O)O)cc32)CC1,> 5,,,
O=C(O)c1ccc2c(c1)c(C1CCCCC1)c(-c1ccccc1)n2CC(=O)N1CCS(=O)(=O)CC1,> 5,,,
CN1CCCC(CN(C)C(=O)Cn2c(-c3ccccc3)c(C3CCCC3)c3ccc(C(=O)O)cc32)C1 (centres undefined),0.4,0.047,,
CN1CCN(C(=O)Cn2c(-c3ccc(Cl)cc3)c(C3CCCCC3)c3ccc(C(=O)O)cc32)CC1,0.3,0.012,,
CCN(CC)C1CCN(C(=O)Cn2c(-c3ccc(OC)cc3)c(C3CCCCC3)c3ccc(C(=O)O)cc32)CC1,,,0.144,EC50 (Huh-7 [4]): 0.422 µM; IC50 [5]: 0.009 µM
CN(C)C(=O)Cn1c(-c2ccncc2)c(C2CCCCC2)c2ccc(C(=O)O)cc21,,0.134,6.7,
CN1CCN(C(=O)Cn2c(-c3ccccc3)c(C3CCCC3)c3ccc(C(=O)O)cc32)CC1,0.8,0.068,,
CC(C)N(C)Cc1cccc(-c2c(C3CCCCC3)c3ccc(C(=O)O)cc3n2CC(=O)N(C)C)c1,,0.078,1.1,
CN1CCCC(CN(C)C(=O)Cn2c(-c3ccccc3)c(C3CCCCC3)c3cc(C(=O)O)ccc32)C1 (centres undefined),> 5,,,
O=C(Cn1c(-c2ccc(Cl)cc2)c(C2CCCCC2)c2ccc(C(=O)O)cc21)NCC1CC1,1.4,0.008,,
CN1CCCC(CN(C)C(=O)Cn2c(-c3cccc(F)c3)c(C3CCCCC3)c3ccc(C(=O)O)cc32)C1 (centres undefined),,,,inhibition at 10 µM [6]: 72%
C=Cc1c(C2CCCCC2)c2ccc(C(=O)O)cc2n1CC(=O)N1CCC(N(C)C)CC1,,0.049,2.8,
O=C(Cn1c(-c2ccccc2)c(C2CCCCC2)c2ccc(C(=O)O)cc21)NCC1CC1,1.3,0.063,,
O=C(Cn1c(-c2ccccc2)c(C2CCCC2)c2ccc(C(=O)O)cc21)NCC1CC1,> 5,,,
CN(C)C(=O)Cn1c(-c2cccnc2)c(C2CCCCC2)c2ccc(C(=O)O)cc21,,0.332,13,
CN(C)Cc1cccc(-c2c(C3CCCCC3)c3ccc(C(=O)O)cc3n2CC(=O)N(C)C)c1,,0.147,3.3,
C#Cc1c(C2CCCCC2)c2ccc(C(=O)O)cc2n1CC(=O)N1CCC(N(C)C)CC1,,0.228,,
O=C(O)c1ccc2c(C3CCCCC3)c(-c3ccccc3)n(CC(=O)N3CCS(=O)(=O)CC3)c2c1,1.6,0.043,,
CN(C)C1CCN(C(=O)Cn2c(-c3ccccc3)c(C3CCCCC3)c3cc(C(=O)O)ccc32)C1 (centres undefined),5,0.244,,
CCN(CC)CC1CN(C(=O)Cn2c(-c3ccc(OC)cc3)c(C3CCCCC3)c3ccc(C(=O)O)cc32)CCO1 (centres undefined),,,0.152,EC50 (Huh-7 [4]): 0.376 µM; IC50 [5]: 0.009 µM
CC(C)N(C)C(=O)Cn1c(-c2ccc(Cl)cc2)c(C2CCCCC2)c2ccc(C(=O)O)cc21,0.9,0.011,,
CN(C)C(=O)CN(C)C(=O)Cn1c(-c2ccccc2)c(C2CCCCC2)c2ccc(C(=O)O)cc21,1.9,0.098,,
CS(=O)(=O)N1CCN(C(=O)Cn2c(-c3ccccc3)c(C3CCCCC3)c3ccc(C(=O)O)cc32)CC1,0.9,0.019,,
CN1CCN(C(=O)Cn2c(-c3ccccc3)c(C3CCCCC3)c3ccc(C(=O)O)cc32)CC1,0.5,0.039,,
CCc1c(C2CCCCC2)c2ccc(C(=O)O)cc2n1CC(=O)N1CCC(N(C)C)CC1,,0.283,,
CS(=O)(=O)N1CCN(C(=O)Cn2c(-c3ccc(Cl)cc3)c(C3CCCCC3)c3ccc(C(=O)O)cc32)CC1,0.5,0.007,,

Structure (SMILES),EC50 (Huh-7 [1]) [µM],IC50 [2] [µM],EC50 (Huh-7 [3]) [µM],other results
CN(C)C1CCN(C(=O)Cn2c(C3CCCCC3)c(C3CCCCC3)c3ccc(C(=O)O)cc32)CC1,,0.072,4,
CN(C)C(=O)CN(C)C(=O)Cn1c(-c2ccccc2)c(C2CCCC2)c2ccc(C(=O)O)cc21,> 5,,,
CN(C)C(=O)Cn1c(-c2ccoc2)c(C2CCCCC2)c2ccc(C(=O)O)cc21,,0.031,0.8,
CN(C)C1CCN(C(=O)Cn2c(-c3ccccc3)c(C3CCCC3)c3ccc(C(=O)O)cc32)C1 (centres undefined),1.5,0.078,,
CN(C)C1CCN(C(=O)Cn2c(C3=CCCCC3)c(C3CCCCC3)c3ccc(C(=O)O)cc32)CC1,,0.018,0.4,
COc1ccc(-c2c(C3CCCCC3)c3ccc(C(=O)O)cc3n2CC(=O)N(C)C)cn1,,0.069,1.8,
CN(C)Cc1ccc(-c2c(C3CCCCC3)c3ccc(C(=O)O)cc3n2CC(=O)N(C)C)cc1,,0.92,17.6,
CN(C)C(=O)Cn1c(-c2cccc(CN3CCCC(F)(F)C3)c2)c(C2CCCCC2)c2ccc(C(=O)O)cc21,,0.018,0.6,
CN(C)C(=O)CN(C)C(=O)Cn1c(-c2ccccc2)c(C2CCCCC2)c2cc(C(=O)O)ccc21,> 5,,,
O=C(O)c1ccc2c(C3CCCCC3)c(-c3ccc(Cl)cc3)n(CC(=O)N3CCS(=O)(=O)CC3)c2c1,0.9,0.011,,
CN1CCCC(CN(C)C(=O)Cn2c(-c3ccc(Cl)cc3)c(C3CCCCC3)c3ccc(C(=O)O)cc32)C1 (centres undefined),0.3,0.012,,inhibition at 10 µM [6]: 92%
CN(C)C(=O)Cn1c(-c2ccccc2)c(C2CCCCC2)c2ccc(C(=O)O)cc21,,,1.5,
CC(C)N(C)C(=O)Cn1c(-c2ccccc2)c(C2CCCCC2)c2ccc(C(=O)O)cc21,1.6,0.062,,
CN(C)C1CCN(C(=O)Cn2c(-c3ccc(Cl)cc3)c(C3CCCCC3)c3ccc(C(=O)O)cc32)C1 (centres undefined),0.2,0.013,,
CN(C)C1CCN(C(=O)Cn2c(-c3cccc(F)c3)c(C3CCCCC3)c3ccc(C(=O)O)cc32)CC1,,,,inhibition at 10 µM [6]: 10%
CN(C)C1CCN(C(=O)Cn2c(-c3ccc(Cl)cc3)c(C3CCCCC3)c3ccc(C(=O)O)cc32)CC1,,,,inhibition at 10 µM [6]: 15%
CN1CCN(C(=O)Cn2c(-c3ccccc3)c(C3CCCCC3)c3cc(C(=O)O)ccc32)CC1,3.5,0.448,,
COc1ccc(-c2c(C3CCCCC3)c3ccc(C(=O)O)cc3n2CC(=O)N2CCC(N(C)C)CC2)cc1,,,0.158,EC50 (Huh-7 [4]): 0.677 µM; IC50 [5]: 0.009 µM
CN(C)C1CCN(C(=O)Cn2c(-c3ccccc3)c(C3CCCCC3)c3ccc(C(=O)O)cc32)C1 (centres undefined),0.7,0.071,,
CS(=O)(=O)N1CCN(C(=O)Cn2c(-c3ccccc3)c(C3CCCCC3)c3cc(C(=O)O)ccc32)CC1,> 5,,,
CC(C)N(C)C(=O)Cn1c(-c2ccccc2)c(C2CCCC2)c2ccc(C(=O)O)cc21,> 5,,,
CC(C)N(C)C(=O)Cn1c(-c2ccccc2)c(C2CCCCC2)c2cc(C(=O)O)ccc21,> 5,,,
CN(C)C(=O)CN(C)C(=O)Cn1c(-c2ccc(Cl)cc2)c(C2CCCCC2)c2ccc(C(=O)O)cc21,1.1,0.017,,
CN(C)Cc1cc(-c2c(C3CCCCC3)c3ccc(C(=O)O)cc3n2CC(=O)N(C)C)ccc1Cl,,0.078,2.7,
O=C(Cn1c(-c2ccccc2)c(C2CCCCC2)c2cc(C(=O)O)ccc21)NCC1CC1,> 5,,,
CN(C)C1CCN(C(=O)Cn2c(-c3ccccc3)c(C3CCCCC3)c3ccc(C(=O)O)cc32)CC1,,0.041,0.3,inhibition at 10 µM [6]: 14%
